Source: PubChem
Hits are enriched below; roughly 2.2% of the tested compounds scored in any of these assays.
Neddyl block = inhibitors of human cullin neddylation | P61081+Q13564 | hit rate 0.58% among 360,000 | inhibition, % at 25 µM | TR-FRET cullin neddylation, biochemical; in the data active = inhibition above about 36%
Target sequence (P61081 whole entry, looked up): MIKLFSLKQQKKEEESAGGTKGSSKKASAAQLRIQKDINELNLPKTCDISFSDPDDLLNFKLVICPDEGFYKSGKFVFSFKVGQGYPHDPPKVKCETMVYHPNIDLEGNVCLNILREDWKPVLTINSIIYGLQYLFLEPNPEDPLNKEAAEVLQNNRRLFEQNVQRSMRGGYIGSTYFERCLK
Target sequence (Q13564 whole entry, looked up): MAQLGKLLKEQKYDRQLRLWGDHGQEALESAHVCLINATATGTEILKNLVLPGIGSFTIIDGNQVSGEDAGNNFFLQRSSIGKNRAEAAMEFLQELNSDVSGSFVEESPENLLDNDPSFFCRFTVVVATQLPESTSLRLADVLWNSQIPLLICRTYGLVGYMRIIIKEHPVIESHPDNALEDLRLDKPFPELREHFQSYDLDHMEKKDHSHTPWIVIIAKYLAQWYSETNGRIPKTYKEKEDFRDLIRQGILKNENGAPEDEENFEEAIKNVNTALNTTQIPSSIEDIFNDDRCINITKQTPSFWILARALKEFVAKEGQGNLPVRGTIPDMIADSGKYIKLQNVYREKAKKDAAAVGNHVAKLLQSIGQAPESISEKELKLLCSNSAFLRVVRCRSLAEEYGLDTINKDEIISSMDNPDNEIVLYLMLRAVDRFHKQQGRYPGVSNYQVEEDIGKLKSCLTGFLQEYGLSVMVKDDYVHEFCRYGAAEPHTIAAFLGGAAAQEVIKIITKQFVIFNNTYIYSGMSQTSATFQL
HKDC1 inh = blocks human hexokinase HKDC1 activity. Q2TB90. recombinant HKDC1, G6PDH/diaphorase resazurin coupled fluorescence. inhibition, % at 20 µM. hit rate 0.16% among 340,000. AID 493160;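 active = inhibition above about 35% when tested at 20 µM, limit read from the data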;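 note: plate controls were DMSO wells with enzyme for no effect and DMSO wells lacking enzyme for full effect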
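Test system: Recombinant HKDC1 (HK5) hexokinase enzyme, produced in-house | Input: HKDC1 at 5 µg/mL | Buffer or medium: Tris pH 8.0 buffer with MgCl2, Tween-20, BSA, BME | Schedule: 90 min reaction incubation at room temperature, dark | Technique: Resazurin-to-resorufin fluorescence via G6PDH and diaphorase coupling, 525/613 nm | Controls: DMSO wells with and without enzyme mix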
PfGluPho inh = PfG6PD (Plasmodium falciparum) enzyme inhibition | hit rate 0.78% among 350,000 | AID 504690 | PfGluPho enzyme, NADPH resazurin-diaphorase fluorescence | inhibition, % at 20 µM;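 active = inhibition reaching at least a set limit at 20 µM in the primary screen, cut at about 59% in these data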;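 note: 0% = DMSO wells with substrate and 100% = DMSO wells lacking glucose-6-phosphate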
M18AAP inhibitor = blocks P. falciparum M18 aspartyl aminopeptidase; inhibition, % at 7.35 µM; recombinant PfM18AAP, H-Glu-NHMec fluorogenic cleavage; hit rate 1.2% among 290,000;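 active = inhibition above the campaign mean inhibition over all tested compounds plus 3 SD, cut at about 28% in these data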;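 note: 0% = plate median of test compound wells and 100% = 2 mM ZnCl2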
PfGluPho conf = confirmation of Plasmodium falciparum G6PD inhibitors | shares compounds with PfGluPho inh | recombinant PfGluPho, NADPH-diaphorase-resazurin fluorescence | inhibition, % at 20 µM | hit rate 34% among 2,400 | AID 504753;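 active = inhibition of at least 50% at 20 µM in any single replicate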;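 note: 0% = DMSO with substrate and 100% = DMSO lacking glucose-6-phosphate substrate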
Diaph ctr 10uM = counter-screen for P. falciparum G6PD inhibitors: diaphorase inhibitors, oxidizers; hit rate 39% among 820; diaphorase-coupled resazurin reduction, fluorescence, NADPH 10 uM; AID 504862; inhibition, % at 20 µM; shares compounds with PfGluPho inh;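 active = average inhibition reaching 50% or more with the compound at 20 µM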;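 note: resorufin red fluorescence formed as diaphorase reduces resazurin using NADPH; 0% = DMSO with enzyme and 100% = DMSO without enzyme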
Diaph ctr 30uM = counter-screen for P. falciparum G6PD inhibitors: diaphorase inhibitors, oxidizers; inhibition, % at 20 µM; hit rate 29% among 820; Diaphorase/resazurin coupled assay, resorufin fluorescence, 30 uM NADPH; shares compounds with PfGluPho inh; AID 504863;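 active = inhibition averaging 50% or more, tested at 20 µM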;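 note: 0% = DMSO with enzyme and 100% = DMSO wells lacking diaphorase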
Starred values were filed as active, the others as inactive; x = not tested or not shown.

SMILES | Neddyl block | HKDC1 inh | PfGluPho inh | M18AAP inhibitor | PfGluPho conf | others
Cc1ccc(S(=O)(=O)NCCn2nc(C)cc2C)cc1 | 2.2 | 0.3 | -10.2 | 1.4 | x
COc1ccccc1/C=N/NC(=O)CSc1cc(C)nc2ccccc12 | -67.9 | -0.7 | 83.2* | -0.1 | 67.6* | Diaph ctr 10uM=68.6*;Diaph ctr 30uM=53.1*
Cc1ccc(N(CC(=O)NC2CCCC2)C(=O)CNC(=O)c2cccs2)cc1F | -12.0 | -3.3 | -4.7 | -7.9 | x
CC1=C(C(=O)N2CCOCC2)C(c2ccc(O)cc2)NC(=S)N1 (stereo not given) | 4.8 | -4.8 | -2.2 | 5.0 | x
COc1cc(NC(=O)c2cccc(NC3=NC4CS(=O)(=O)CC4S3)c2)cc(OC)c1OC (stereo not given) | 3.7 | -1.6 | 7.3 | -5.1 | x
N#Cc1ccccc1S(=O)(=O)N1CCN(CC(=O)Nc2ccccc2C(=O)NC2CC2)CC1 | -21.8 | -1.5 | -3.0 | x | x
CC(C)=CCC/C(C)=C/C=N/NC(=O)c1ccccc1[N+](=O)[O-] | -20.0 | 4.8 | 66.8* | 3.0 | 26.0
O=C(NNS(=O)(=O)c1ccc([N+](=O)[O-])cc1)c1ccccc1 | -24.8 | 1.2 | 15.7 | x | x
CCOc1ccccc1NC(=O)CCCNC(=O)Cn1cnc2sc(C)c(C)c2c1=O | -5.6 | -4.1 | 66.6* | -0.3 | 44.6
CCCc1ccc(Oc2cc(NN3CCCCC3)c([N+](=O)[O-])cc2[N+](=O)[O-])cc1 | -5.5 | 1.4 | 3.9 | 0.3 | x
COCC(=O)N(C)[C@H]1C[C@H]2c3[nH]c4ccccc4c3CCN2C(=O)[C@H]1[C@H](C)O | x | x | 8.0 | x | x
O=C(NCc1ccccc1Cl)c1cc2c(s1)CS(=O)(=O)C2 | -7.3 | -6.4 | -0.1 | -1.1 | x
COc1ccc(/C=N/Nc2nncn2N)cc1Br | -8.9 | 14.2 | 79.3* | 28.2* | 39.7
CC1Cc2ccccc2N1C(=O)Cn1cnc2c1c(=O)n(C)c(=O)n2C (stereo not given) | -8.4 | -7.7 | -1.0 | -12.3 | x
O=c1c2ccccc2c(/C=N/n2cnnc2)c(O)n1-c1ccccc1F | x | -8.3 | 14.4 | x | x
CC(Nc1cc(N2CCN(S(=O)(=O)N(C)C)CC2)ccc1[N+](=O)[O-])c1ccccc1 (stereo not given) | -12.4 | -0.2 | 88.2* | -1.8 | 23.5
N#C/C(=C/c1ccc(N2CCCCCC2)o1)c1cccc(F)c1 | -22.4 | 3.8 | 64.9* | 1.3 | -3.8
CC1N(C(=O)N2CCOCC2)CCN1S(=O)(=O)c1cccc(C(F)(F)F)c1 (stereo not given) | 0.6 | -4.5 | -2.0 | -7.8 | x
COc1ccc(CCCC(=O)NCC(=O)N/N=C/c2cc(Cl)ccc2OC)cc1 | -5.6 | 1.6 | 82.8* | 0.3 | 55.4* | Diaph ctr 10uM=59.1*;Diaph ctr 30uM=53.3*
Cc1nn(C)c(C(=O)NNC(=O)Nc2cccc(C(F)(F)F)c2)c1Cl | -5.1 | 3.3 | 3.4 | -1.9 | x
COc1cccc(C(NC(C)=O)c2nc(-c3cccc(C(C)C)c3)cs2)c1 (stereo not given) | -9.0 | x | x | x | x
N#CC1=C2SCN(c3ccccc3)CN2C(=O)CC1c1ccccc1Cl (stereo not given) | 0.6 | 6.2 | 74.5* | 20.9 | 12.7
COC(=O)c1ccc2nc(-c3ccc4c(c3)OCO4)cn2c1 | -71.2 | -5.4 | 20.1 | -1.0 | x
Cc1cc(NC(=O)COc2ccccc2C)ccc1NC(=O)c1ccco1 | -1.4 | -4.8 | -1.0 | 3.4 | x
O=C(/C=C1\C(=O)Nc2ccccc21)/C=C1\C(=O)Nc2ccccc21 | 1.5 | 12.9 | 80.6* | 13.8 | 41.2
SMILES | Neddyl block | HKDC1 inh | PfGluPho inh | M18AAP inhibitor | PfGluPho conf | others
CC1CCc2[nH]c3ccc(C(=O)N(C)CC(=O)Nc4ccccc4C(F)(F)F)cc3c2C1 (stereo not given) | 18.3 | 4.7 | 109.8* | x | 63.2* | Diaph ctr 10uM=52.7*;Diaph ctr 30uM=34.4
C/C(Cn1nnc([N+](=O)[O-])n1)=N\NC(=O)c1cccc(Cl)c1 | -22.9 | 8.0 | 67.9* | -6.2 | 58.7* | Diaph ctr 10uM=26.9;Diaph ctr 30uM=25.8
COC(=O)CCC(=O)OC1(C)C(=O)C2=CN(CCc3ccccn3)C(c3ccc(OC)cc3)=CC2=C(Br)C1=O (stereo not given) | 0.8 | 32.8 | 99.3* | x | 40.6
O=C(COc1ccc(Br)cc1)N(Cc1nnc(-c2ccccc2Cl)o1)C1CC1 | -2.2 | x | 20.7 | x | x
CC1N(C)c2cccc3cccc(c23)N1C | x | 18.9 | 69.0* | 9.7 | 52.8* | Diaph ctr 10uM=0.8;Diaph ctr 30uM=1.8
CC(C)C1=CC(=NS(=O)(=O)c2cccc([N+](=O)[O-])c2)C=C(C(C)C)C1=O | -35.8 | 16.7 | 78.3* | -9.7 | -0.5
O=C(Cc1ccc(NC(=O)C2CCCN(C(=O)C3CCC3)C2)cc1)Nc1ccc(C(=O)N2CCOCC2)cc1 (stereo not given) | -6.8 | -6.3 | 11.5 | x | x
O=C(Nc1ncccc1O)c1ccc(Oc2ccccc2)cc1 | -8.4 | -2.3 | 2.5 | 4.6 | x
Clc1ccc(C2=Nn3c(Cn4nnc5ccccc54)nnc3SC2)cc1 | -4.7 | -2.6 | 63.0* | 1.5 | 46.3
O=c1ccn(-c2cccc(C(F)(F)F)c2)nc1-c1ccn(-c2ccccc2F)n1 | -26.9 | -1.4 | 103.7* | 5.3 | 101.9* | Diaph ctr 10uM=96.5*;Diaph ctr 30uM=78.0*
COc1cc(OC)c(C2CC(=O)N3CN(C)CSC3=C2C#N)cc1OC (stereo not given) | -1.9 | 8.9 | 61.0* | 19.2 | 33.6
COc1cc(C(=O)OCC(=O)c2cc(C)n(CC3CCCO3)c2C)cc(OC)c1C (stereo not given) | -17.8 | 7.0 | 15.9 | x | x
Cc1nn(-c2ccccn2)c2c1C(=O)CC(C)(C)C2N=[N+]=[N-] (stereo not given) | 5.4 | -5.6 | -1.6 | x | x
CC(Nc1cc(N2CCN(S(C)(=O)=O)CC2)ccc1[N+](=O)[O-])c1ccccc1 (stereo not given) | -40.6 | 1.2 | 59.7* | 4.8 | 24.7
Cc1cc(C)c(SSc2nnnn2-c2ccccc2)c(C)c1 | -16.5 | x | 112.5* | x | 39.6
O=C(CSc1ncn[nH]1)Nc1ccccc1Sc1ccc(Cl)cc1 | -4.9 | -2.4 | 110.1* | 3.7 | 68.1* | Diaph ctr 10uM=58.9*;Diaph ctr 30uM=57.1*
CCC1C(c2ccccc2)=CCC(C(=O)O)C1C (stereo not given) | -2.6 | -2.9 | -30.6 | x | x
N#Cc1c(-c2ccco2)c2c([nH]c1=S)CCCC2 | -45.8 | 3.6 | 71.1* | x | 34.4
CCOC(=O)c1cc(C)[nH]c(=S)c1C#N | 1.8 | 8.9 | 74.2* | -64.6 | 45.7
O=[N+]([O-])c1ccc2nc(-c3ccccc3)[nH]c2c1 | -30.6 | 7.2 | 68.3* | 7.8 | 21.1
CSCCC(NC(=O)c1ccccc1Cl)C(=O)NNC(=O)c1ccncc1 (stereo not given) | 2.9 | -2.9 | 7.8 | x | x
